Legend:
[1] = target: CYP2D6 (Homo sapiens, UniProt P10635); experiment: Metabolic stability phenotyping with recombinantly expressed CYPs; assay type: in vitro ADME; settings: recombinant CYP2D6, pH 7.4
How it was run: (§1)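 Each recombinant human CYP at 100 pmol/ml with 1 μM test compound in potassium phosphate pH 7.4, 3.33 mM MgCl2. Prewarmed 10 min at 37 °C, then started with NADPH regenerating system; no-NADPH buffer controls. Aliquots at 0–45 min quenched in methanol with buspirone internal standard. MS peak-area ratios gave ln(ratio)-vs-time slope, converted to T1/2. Duplicates.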

[2] = Metabolic stability in liver microsomes; assay type: in vitro ADME, human; settings: for Percent Loss of Substrate / substrate remaining: human liver microsomes; for Percent Loss of Substrate: 1 μM, 20-minute incubation; for substrate remaining: at the end of 20 min; for half-life at 1 μM / microsomal CLint at 1 μM: human, liver microsomes, pH 7.4
How it was run: (§2)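 Pooled liver or lung microsomes (male B6C2F1 mouse, male Sprague-Dawley rat, human) at 1.0 mg protein/ml in 50 mM potassium phosphate pH 7.4, 3 mM MgCl2, 1 mM EDTA. […] Stopped at 0, 5, 10, 20 min with acetonitrile containing antipyrene, then LC/MS/MS. Single-exponential kel gave T1/2. CLint = kel × incubation volume/mg protein.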

[3] = target: T1, CYP2B6 (Homo sapiens, UniProt P20813); experiment: Metabolic stability phenotyping with recombinantly expressed CYPs; assay type: in vitro ADME; settings: recombinant CYP2B6, pH 7.4
T1 sequence (P20813 1-491): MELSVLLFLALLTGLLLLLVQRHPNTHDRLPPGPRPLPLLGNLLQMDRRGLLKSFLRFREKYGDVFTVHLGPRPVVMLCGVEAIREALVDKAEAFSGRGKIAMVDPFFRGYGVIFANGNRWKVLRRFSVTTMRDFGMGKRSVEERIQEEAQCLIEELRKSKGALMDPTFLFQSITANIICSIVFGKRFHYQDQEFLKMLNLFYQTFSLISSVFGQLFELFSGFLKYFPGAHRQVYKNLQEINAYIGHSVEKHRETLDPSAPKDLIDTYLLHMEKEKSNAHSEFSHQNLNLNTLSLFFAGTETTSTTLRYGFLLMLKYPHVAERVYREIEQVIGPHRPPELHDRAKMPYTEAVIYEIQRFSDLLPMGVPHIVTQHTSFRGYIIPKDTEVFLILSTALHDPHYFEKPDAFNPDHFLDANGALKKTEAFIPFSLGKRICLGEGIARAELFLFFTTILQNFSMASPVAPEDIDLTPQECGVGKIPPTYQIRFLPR
How it was run: as §1

[4] = target: CYP2C9 (Homo sapiens, UniProt P11712); experiment: as above; assay type: in vitro ADME; settings: recombinant CYP2C9, pH 7.4
Sequence of CYP2C9 (P11712 whole entry): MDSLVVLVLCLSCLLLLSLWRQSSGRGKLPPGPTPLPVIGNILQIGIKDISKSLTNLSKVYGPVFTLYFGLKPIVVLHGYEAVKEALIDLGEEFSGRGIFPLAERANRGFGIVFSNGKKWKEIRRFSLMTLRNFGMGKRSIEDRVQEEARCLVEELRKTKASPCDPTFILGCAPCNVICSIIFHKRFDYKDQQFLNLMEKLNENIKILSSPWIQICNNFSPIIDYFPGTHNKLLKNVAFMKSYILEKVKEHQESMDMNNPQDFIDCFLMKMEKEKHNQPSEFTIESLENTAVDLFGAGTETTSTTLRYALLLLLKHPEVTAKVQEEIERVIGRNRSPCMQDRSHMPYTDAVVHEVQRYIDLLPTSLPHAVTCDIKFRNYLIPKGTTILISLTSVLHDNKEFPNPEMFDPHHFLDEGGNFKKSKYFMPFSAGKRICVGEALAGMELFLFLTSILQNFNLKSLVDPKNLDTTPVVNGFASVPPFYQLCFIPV
How it was run: as §1

[5] = Metabolic stability in lung microsomes; assay type: in vitro ADME; settings: human lung microsomes, 1 μM, 20-minute incubation
How it was run: as §2

[6] = Metabolic stability in liver microsomes; assay type: in vitro ADME, male B6C2F1 mouse; settings: for half-life at 1 μM / microsomal CLint at 1 μM: male, B6C2F1, mouse, liver microsomes, pH 7.4; for Percent Loss of Substrate: mouse liver microsomes, 1 μM, 20-minute incubation
How it was run: as §2

[7] = target: hERG (Homo sapiens, UniProt Q12809); experiment: hERG patch clamp assay; assay type: cell-based; settings: for inhibition at 10 µM: human
Sequence of hERG (Q12809 whole entry): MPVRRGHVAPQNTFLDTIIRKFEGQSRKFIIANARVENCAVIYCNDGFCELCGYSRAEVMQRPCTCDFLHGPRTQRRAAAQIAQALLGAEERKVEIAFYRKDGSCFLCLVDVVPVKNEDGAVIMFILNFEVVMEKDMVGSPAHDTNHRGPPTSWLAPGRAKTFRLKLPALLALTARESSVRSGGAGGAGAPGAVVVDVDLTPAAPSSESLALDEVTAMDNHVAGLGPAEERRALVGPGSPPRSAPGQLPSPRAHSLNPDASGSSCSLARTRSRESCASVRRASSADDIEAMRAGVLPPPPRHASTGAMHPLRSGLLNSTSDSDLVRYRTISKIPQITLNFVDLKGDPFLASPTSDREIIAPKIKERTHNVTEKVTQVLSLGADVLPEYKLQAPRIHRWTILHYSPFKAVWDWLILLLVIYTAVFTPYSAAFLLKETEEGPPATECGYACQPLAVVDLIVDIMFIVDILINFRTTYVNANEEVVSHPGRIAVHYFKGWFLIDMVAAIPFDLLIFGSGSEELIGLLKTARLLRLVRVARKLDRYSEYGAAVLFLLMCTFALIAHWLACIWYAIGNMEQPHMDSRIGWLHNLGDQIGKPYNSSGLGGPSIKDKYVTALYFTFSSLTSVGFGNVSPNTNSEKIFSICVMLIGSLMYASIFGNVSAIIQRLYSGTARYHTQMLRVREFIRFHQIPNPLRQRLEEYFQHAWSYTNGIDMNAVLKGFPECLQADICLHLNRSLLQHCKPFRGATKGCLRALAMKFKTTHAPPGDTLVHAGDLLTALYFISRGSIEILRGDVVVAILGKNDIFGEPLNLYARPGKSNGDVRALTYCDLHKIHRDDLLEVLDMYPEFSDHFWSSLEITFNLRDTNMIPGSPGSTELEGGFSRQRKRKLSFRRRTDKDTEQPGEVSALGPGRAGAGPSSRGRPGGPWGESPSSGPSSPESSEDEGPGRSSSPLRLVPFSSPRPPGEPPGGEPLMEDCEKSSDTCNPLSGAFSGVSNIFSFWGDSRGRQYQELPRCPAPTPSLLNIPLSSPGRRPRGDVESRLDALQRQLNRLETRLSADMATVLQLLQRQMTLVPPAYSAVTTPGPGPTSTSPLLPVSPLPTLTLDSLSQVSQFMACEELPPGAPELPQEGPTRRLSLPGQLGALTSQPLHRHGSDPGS
How it was run: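 hERG inhibition by patch clamp, measured as block of the tail current. Highest test concentration was 10 μM.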

[8] = target: T2, CYP2C8 (Homo sapiens, UniProt P10632); experiment: Metabolic stability phenotyping with recombinantly expressed CYPs; assay type: in vitro ADME; settings: recombinant CYP2C8, pH 7.4
T2 sequence (P10632 1-490): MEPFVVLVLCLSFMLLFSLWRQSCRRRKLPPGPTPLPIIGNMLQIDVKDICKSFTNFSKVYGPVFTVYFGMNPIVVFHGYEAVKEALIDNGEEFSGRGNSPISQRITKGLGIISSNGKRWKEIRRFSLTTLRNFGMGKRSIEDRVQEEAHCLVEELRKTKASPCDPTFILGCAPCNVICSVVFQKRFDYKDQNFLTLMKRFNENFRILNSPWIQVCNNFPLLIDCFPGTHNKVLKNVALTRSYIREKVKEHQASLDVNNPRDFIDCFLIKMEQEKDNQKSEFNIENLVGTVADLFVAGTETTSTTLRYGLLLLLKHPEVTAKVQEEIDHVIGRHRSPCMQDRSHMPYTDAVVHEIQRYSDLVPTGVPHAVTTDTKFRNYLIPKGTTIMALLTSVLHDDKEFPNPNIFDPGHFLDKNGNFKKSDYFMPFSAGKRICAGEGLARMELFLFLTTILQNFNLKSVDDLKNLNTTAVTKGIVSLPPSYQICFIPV
How it was run: as §1

[9] = target: CYP2C19 (Homo sapiens, UniProt P33261); experiment: as above; assay type: in vitro ADME; settings: recombinant CYP2C19, pH 7.4
Sequence of CYP2C19 (P33261 whole entry): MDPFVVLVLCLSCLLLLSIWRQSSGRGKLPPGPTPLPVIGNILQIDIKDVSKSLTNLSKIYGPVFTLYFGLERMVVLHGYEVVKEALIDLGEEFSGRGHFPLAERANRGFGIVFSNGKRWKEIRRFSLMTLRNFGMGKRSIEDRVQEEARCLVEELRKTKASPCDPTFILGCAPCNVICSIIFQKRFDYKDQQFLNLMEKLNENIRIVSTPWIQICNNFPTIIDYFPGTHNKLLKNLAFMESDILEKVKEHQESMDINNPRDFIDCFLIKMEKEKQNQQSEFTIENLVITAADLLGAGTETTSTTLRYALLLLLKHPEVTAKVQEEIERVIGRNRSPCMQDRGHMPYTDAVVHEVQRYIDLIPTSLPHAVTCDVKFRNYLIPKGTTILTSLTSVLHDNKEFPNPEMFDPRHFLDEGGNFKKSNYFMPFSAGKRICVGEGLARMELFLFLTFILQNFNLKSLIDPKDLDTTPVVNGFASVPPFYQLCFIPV
How it was run: as §1

[10] = target: CYP3A4 (Homo sapiens, UniProt P08684); experiment: as above; assay type: in vitro ADME; settings: recombinant CYP3A4, pH 7.4
Sequence of CYP3A4 (P08684 2-503 limits assumed): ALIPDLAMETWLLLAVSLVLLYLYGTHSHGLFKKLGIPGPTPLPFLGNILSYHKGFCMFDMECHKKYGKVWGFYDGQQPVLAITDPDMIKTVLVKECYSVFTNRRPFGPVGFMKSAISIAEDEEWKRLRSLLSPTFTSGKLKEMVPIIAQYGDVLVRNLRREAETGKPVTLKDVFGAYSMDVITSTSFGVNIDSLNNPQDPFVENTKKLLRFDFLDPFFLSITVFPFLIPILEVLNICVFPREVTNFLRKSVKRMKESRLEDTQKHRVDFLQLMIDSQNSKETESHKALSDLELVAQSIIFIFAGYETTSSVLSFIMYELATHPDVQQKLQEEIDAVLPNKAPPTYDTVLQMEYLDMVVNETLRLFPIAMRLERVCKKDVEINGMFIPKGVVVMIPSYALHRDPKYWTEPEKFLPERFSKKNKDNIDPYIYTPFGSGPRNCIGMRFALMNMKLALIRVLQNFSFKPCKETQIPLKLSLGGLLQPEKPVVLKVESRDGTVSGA
How it was run: as §1

[11] = target: T3, human CYP2A6 (Homo sapiens, UniProt P11509); experiment: Coumarin metabolism assay
T3 sequence (P11509 with tags, fused parts or gaps limits assumed): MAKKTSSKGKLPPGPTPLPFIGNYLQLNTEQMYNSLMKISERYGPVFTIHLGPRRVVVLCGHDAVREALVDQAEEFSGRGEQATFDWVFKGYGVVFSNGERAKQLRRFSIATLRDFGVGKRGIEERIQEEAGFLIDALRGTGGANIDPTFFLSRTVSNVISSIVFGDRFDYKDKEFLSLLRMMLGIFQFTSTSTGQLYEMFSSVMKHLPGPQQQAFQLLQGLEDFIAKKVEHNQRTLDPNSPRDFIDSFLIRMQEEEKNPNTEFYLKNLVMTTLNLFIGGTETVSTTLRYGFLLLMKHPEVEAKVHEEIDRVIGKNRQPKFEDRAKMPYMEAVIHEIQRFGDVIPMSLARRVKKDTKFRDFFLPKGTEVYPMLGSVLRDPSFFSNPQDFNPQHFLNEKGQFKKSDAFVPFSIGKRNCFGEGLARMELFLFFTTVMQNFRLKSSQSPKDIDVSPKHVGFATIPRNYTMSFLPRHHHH

[12] = Metabolic stability in liver microsomes; assay type: in vitro ADME, male Sprague-Dawley rat; settings: for half-life at 1 μM / microsomal CLint at 1 μM: male, Sprague-Dawley, rat, liver microsomes, pH 7.4; for Percent Loss of Substrate: rat liver microsomes, 1 μM, 20-minute incubation
How it was run: as §2

[13] = Metabolic stability in lung microsomes; assay type: in vitro ADME, male Sprague-Dawley rat; settings: for half-life at 1 μM / microsomal CLint at 1 μM: male, Sprague-Dawley, rat, lung microsomes, pH 7.4; for Percent Loss of Substrate: rat lung microsomes, 1 μM, 20-minute incubation
How it was run: as §2

[14] = system: genetic toxicity; experiment: Ames test; assay type: cell-based; settings: compound concentrations 5-100 μM

Sequence of CYP2D6 (P10635 whole entry): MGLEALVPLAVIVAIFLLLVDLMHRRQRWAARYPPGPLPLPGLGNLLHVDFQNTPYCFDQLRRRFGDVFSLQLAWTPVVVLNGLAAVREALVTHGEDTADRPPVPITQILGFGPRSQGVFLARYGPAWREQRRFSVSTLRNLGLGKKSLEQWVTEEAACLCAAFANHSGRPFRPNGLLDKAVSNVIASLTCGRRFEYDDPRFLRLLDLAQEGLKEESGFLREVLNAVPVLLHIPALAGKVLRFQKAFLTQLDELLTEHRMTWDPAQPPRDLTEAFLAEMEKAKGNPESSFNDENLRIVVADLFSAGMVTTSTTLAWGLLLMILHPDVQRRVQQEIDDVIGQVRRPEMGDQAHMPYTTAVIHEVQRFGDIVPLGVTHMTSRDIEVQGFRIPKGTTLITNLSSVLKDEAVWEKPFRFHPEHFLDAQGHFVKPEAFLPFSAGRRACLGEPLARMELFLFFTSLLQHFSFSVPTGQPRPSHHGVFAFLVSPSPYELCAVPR

Row | half-life at 1 μM [1] | Percent Loss of Substrate [2] | substrate remaining [2] | half-life at 1 μM [2] | microsomal CLint at 1 μM [2] | half-life at 1 μM [3] | half-life at 1 μM [4] | Percent Loss of Substrate [5] | half-life at 1 μM [6] | microsomal CLint at 1 μM [6] | Percent Loss of Substrate [6] | half-life at 1 μM [8] | half-life at 1 μM [9] | half-life at 1 μM [10] | Ki [11] | half-life at 1 μM [12] | microsomal CLint at 1 μM [12] | Percent Loss of Substrate [12] | Structure (SMILES) | IC50 [7] | inhibition at 10 µM [7] | other results
1 | 78 min | 85.5% | 14% | 7.6 min | 91.4 µL/min/mg | < 5 min | 230 min | No Loss/No Loss | 0.8 min | 916 µL/min/mg | 100/100% | 51 min | 18 min | 25 min | 287 µM | 4 min | 173 µL/min/mg | 97.3% | Fc1cccc(Cl)c1CN1CCOCC1 [Compound 7, 4-(2-chloro-6-fluorobenzyl)morpholine] | > 10 µM | 24.8% | half-life at 1 μM [13]: 1.5 min; microsomal CLint at 1 μM [13]: 478 µL/min/mg; Percent Loss of Substrate [13]: 100%; Ames test revertants [14]: few or no revertants
2 | 61 min | 47.0% | 53% | 22.9 min | 30.3 µL/min/mg | < 5 min | 476 min | No Loss/No Loss | 1 min | 687 µL/min/mg | 100/100% | 62 min | 13 min | 33 min | ≥ 1000 µM | 4.7 min | 149 µL/min/mg | 96.7% | Clc1ccccc1CN1CCOCC1 [Compound 3, 4-(2-chlorobenzyl)morpholine] | > 10 µM | 13.9% | half-life at 1 μM [13]: 2.4 min; microsomal CLint at 1 μM [13]: 283 µL/min/mg; Percent Loss of Substrate [13]: 99.8%; Ames test revertants [14]: few or no revertants
